Tests used:
SN12C = experiment: Cytotoxicity against human SN12C cells assessed as inhibition of cell growth measured after 48 hrs by SRB assay; format: functional
NCI-H226 = experiment: Cytotoxicity against human NCI-H226 cells assessed as inhibition of cell growth measured after 48 hrs by SRB assay; format: functional
HT-29 = experiment: Cytotoxicity against human HT-29 cells assessed as inhibition of cell growth measured after 48 hrs by SRB assay; format: functional
NCI/ADR-RES = experiment: Cytotoxicity against human NCI/ADR-RES cells assessed as inhibition of cell growth measured after 48 hrs by SRB assay; format: functional
SR = experiment: Cytotoxicity against human SR cells assessed as inhibition of cell growth measured after 48 hrs by SRB assay; format: functional
MCF7 = experiment: Cytotoxicity against human MCF7 cells assessed as inhibition of cell growth measured after 48 hrs by SRB assay; format: functional
LOX IMVI = experiment: Cytotoxicity against human LOX IMVI cells assessed as inhibition of cell growth measured after 48 hrs by SRB assay; format: functional
KM12 = experiment: Cytotoxicity against human KM12 cells assessed as inhibition of cell growth measured after 48 hrs by SRB assay; format: functional
HOP-92 = experiment: Cytotoxicity against human HOP-92 cells assessed as inhibition of cell growth measured after 48 hrs by SRB assay; format: functional
M14 = experiment: Cytotoxicity against human M14 cells assessed as inhibition of cell growth measured after 48 hrs by SRB assay; format: functional
HCT-116 = experiment: Cytotoxicity against human HCT-116 cells assessed as inhibition of cell growth measured after 48 hrs by SRB assay; format: functional
786-0 = experiment: Cytotoxicity against human 786-0 cells assessed as inhibition of cell growth measured after 48 hrs by SRB assay; format: functional
NCI-H460 = experiment: Cytotoxicity against human NCI-H460 cells assessed as inhibition of cell growth measured after 48 hrs by SRB assay; format: functional
OVCAR-4 = experiment: Cytotoxicity against human OVCAR-4 cells assessed as inhibition of cell growth measured after 48 hrs by SRB assay; format: functional
HCC 2998 = experiment: Cytotoxicity against human HCC 2998 cells assessed as inhibition of cell growth measured after 48 hrs by SRB assay; format: functional
UACC-62 = experiment: Cytotoxicity against human UACC-62 cells assessed as inhibition of cell growth measured after 48 hrs by SRB assay; format: functional
SNB-75 = experiment: Cytotoxicity against human SNB-75 cells assessed as inhibition of cell growth measured after 48 hrs by SRB assay; format: functional
COLO 205 = experiment: Cytotoxicity against human COLO 205 cells assessed as inhibition of cell growth measured after 48 hrs by SRB assay; format: functional
A549 = experiment: Cytotoxicity against human A549 cells assessed as inhibition of cell growth measured after 48 hrs by SRB assay; format: functional
BT-549 = experiment: Cytotoxicity against human BT-549 cells assessed as inhibition of cell growth measured after 48 hrs by SRB assay; format: functional
EKVX = experiment: Cytotoxicity against human EKVX cells assessed as inhibition of cell growth measured after 48 hrs by SRB assay; format: functional
U-251 [1] = experiment: Cytotoxicity against human U-251 cells assessed as inhibition of cell growth measured after 48 hrs by SRB assay; format: functional
SK-MEL-28 = experiment: Cytotoxicity against human SK-MEL-28 cells assessed as inhibition of cell growth measured after 48 hrs by SRB assay; format: functional
SF-268 = experiment: Cytotoxicity against human SF-268 cells assessed as inhibition of cell growth measured after 48 hrs by SRB assay; format: functional
OVCAR-5 = experiment: Cytotoxicity against human OVCAR-5 cells assessed as inhibition of cell growth measured after 48 hrs by SRB assay; format: functional
SF-539 = experiment: Cytotoxicity against human SF-539 cells assessed as inhibition of cell growth measured after 48 hrs by SRB assay; format: functional
MOLT-4 = experiment: Cytotoxicity against human MOLT-4 cells assessed as inhibition of cell growth measured after 48 hrs by SRB assay; format: functional
K562 = experiment: Cytotoxicity against human K562 cells assessed as inhibition of cell growth measured after 48 hrs by SRB assay; format: functional
SW-620 = experiment: Cytotoxicity against human SW-620 cells assessed as inhibition of cell growth measured after 48 hrs by SRB assay; format: functional
SNB-19 = experiment: Cytotoxicity against human SNB-19 cells assessed as inhibition of cell growth measured after 48 hrs by SRB assay; format: functional
OVCAR-8 = experiment: Cytotoxicity against human OVCAR-8 cells assessed as inhibition of cell growth measured after 48 hrs by SRB assay; format: functional
Malme-3M = experiment: Cytotoxicity against human Malme-3M cells assessed as inhibition of cell growth measured after 48 hrs by SRB assay; format: functional
SK-MEL-2 = experiment: Cytotoxicity against human SK-MEL-2 cells assessed as inhibition of cell growth measured after 48 hrs by SRB assay; format: functional
HOP-62 = experiment: Cytotoxicity against human HOP-62 cells assessed as inhibition of cell growth measured after 48 hrs by SRB assay; format: functional
PC-3 = experiment: Cytotoxicity against human PC-3 cells assessed as inhibition of cell growth measured after 48 hrs by SRB assay; format: functional
T47D = experiment: Cytotoxicity against human T47D cells assessed as inhibition of cell growth measured after 48 hrs by SRB assay; format: functional
DU-145 = experiment: Cytotoxicity against human DU-145 cells assessed as inhibition of cell growth measured after 48 hrs by SRB assay; format: functional
[2] = Cytotoxicity against human SK-MEL-5 cells assessed as inhibition of cell growth measured after 48 hrs by SRB assay; format: functional
OVCAR-3 = experiment: Cytotoxicity against human OVCAR-3 cells assessed as inhibition of cell growth measured after 48 hrs by SRB assay; format: functional
CCRF-CEM = experiment: Cytotoxicity against human CCRF-CEM cells assessed as inhibition of cell growth measured after 48 hrs by SRB assay; format: functional
A498 = experiment: Cytotoxicity against human A498 cells assessed as inhibition of cell growth measured after 48 hrs by SRB assay; format: functional
SK-OV-3 [3] = experiment: Cytotoxicity against human SK-OV-3 cells assessed as inhibition of cell growth measured after 48 hrs by SRB assay; format: functional
NCI-H23 = experiment: Cytotoxicity against human NCI-H23 cells assessed as inhibition of cell growth measured after 48 hrs by SRB assay; format: functional
IGROV-1 = experiment: Cytotoxicity against human IGROV-1 cells assessed as inhibition of cell growth measured after 48 hrs by SRB assay; format: functional
SF-295 = experiment: Cytotoxicity against human SF-295 cells assessed as inhibition of cell growth measured after 48 hrs by SRB assay; format: functional
HL-60(TB) = experiment: Cytotoxicity against human HL-60(TB) cells assessed as inhibition of cell growth measured after 48 hrs by SRB assay; format: functional
MDA-MB-435 [4] = experiment: Cytotoxicity against human MDA-MB-435 cells assessed as inhibition of cell growth measured after 48 hrs by SRB assay; format: functional
Hs-578T = experiment: Cytotoxicity against human Hs-578T cells assessed as inhibition of cell growth measured after 48 hrs by SRB assay; format: functional
[5] = Induction of microtubule depolymerisation in rat A-10 cell line measured after 18 hrs by indirect immunofluorescence method; conditions: a10
Method in brief: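 Rat A-10 cells, chosen because they arrest in interphase without significant mitotic accumulation, were exposed to compounds for 18 h. Cellular microtubules were then visualized by indirect immunofluorescence. EC50 values come from at least three independent experiments.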

U-251 [6] = experiment: Cytotoxicity against human U251 cell line assessed as inhibition of cell growth after 48 hrs by SRB assay; format: functional, cell-based; conditions: U-251, 48 h
[7] = Inhibition of bovine tubulin polymerization assessed as reduction in extent of assembly preincubated for 15 mins followed by addition of reaction mixture measured after 20 mins by turbidimetric assay; set-up: species or system Bos taurus
Method in brief: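 After chilling, GTP was added (0.4 mM final). Turbidity at 350 nm was read after a jump from 0 °C to 30 °C.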

[8] = Relative resistance, ratio of IC50 for inhibition of beta3 Tubulin (unknown origin) expressed in human HeLa cell line assessed as inhibition of cell proliferation to IC50 antiproliferative activity against human HeLa cells
HeLa = experiment: Antiproliferative activity against human HeLa cells assessed as decrease in cell growth measured after 48 hrs by SRB method; format: functional, cell-based
[9] = Relative resistance, ratio of IC50 for antiproliferative activity against human SK-OV-3 MDR-1-6/6 cells expressing Pgp to IC50 antiproliferative activity against human SK-OV-3 cells; format: functional
MDA-MB-435 [10] = experiment: Antiproliferative activity against human MDA-MB-435 cell line assessed as inhibition of cell proliferation measured after 48 hrs by SRB assay; format: functional, cell-based; conditions: MDA-MB-435, 48 h
Method in brief: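 MDA-MB-435 melanoma cells were assessed by sulforhodamine B assay. IC50 is the mean ± SD of at least three independent experiments, each run in triplicate.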

[11] = Antiproliferative activity against human SK-OV-3 MDR-1-6/6 cells expressing Pgp assessed as decrease in cell growth measured after 48 hrs by SRB method; format: functional; conditions: SK-OV-3, 48 h
Bos taurus = species on record: Bos taurus; experiment: Inhibition of [3H]colchicine binding to bovine tubulin at 5 uM measured after 10 mins by scintillation counting
Method in brief: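 Purified bovine brain tubulin at 1.0 µM was mixed with 5.0 µM [3H]colchicine and inhibitor, plus components that stabilize colchicine binding, in 5% DMSO; tubulin was added last, on ice. Binding ran 10 min at 37 °C and was stopped with ice water. Mixtures were filtered through stacked DEAE-cellulose filters, and bound radiolabel was measured by scintillation counting.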

SK-OV-3 [12] = experiment: Antiproliferative activity against human SK-OV-3 cells assessed as decrease in cell growth measured after 48 hrs by SRB method; format: functional, cell-based; conditions: SK-OV-3, 48 h

CC(=O)O[C@H]1C(=O)[C@@]2(C)[C@H]([C@H](OC(=O)c3ccccc3)[C@]3(O)C[C@H](OC(=O)[C@H](O)[C@@H](NC(=O)c4ccccc4)c4ccccc4)C(C)=C1C3(C)C)[C@]1(OC(C)=O)CO[C@@H]1C[C@@H]2O [PACLITAXEL]
GI50 (SN12C): 6.3 nM | GI50 (NCI-H226): 3.9 nM | GI50 (HT-29): 5 nM | GI50 (NCI/ADR-RES): 630 nM | GI50 (SR): 6.3 nM | GI50 (MCF7): 4 nM | GI50 (LOX IMVI): 5 nM | GI50 (KM12): 5 nM | GI50 (HOP-92): 25 nM | GI50 (M14): 5 nM | GI50 (HCT-116): 4 nM | GI50 (786-0): 39 nM | GI50 (NCI-H460): 6.3 nM | GI50 (OVCAR-4): 630 nM | GI50 (HCC 2998): 1 nM | GI50 (UACC-62): 5 nM | GI50 (SNB-75): 7.9 nM | GI50 (COLO 205): 7.9 nM | GI50 (A549): 6.3 nM | GI50 (BT-549): 4 nM | GI50 (EKVX): 79 nM | GI50 (U-251 [1]): 6.3 nM | GI50 (SK-MEL-28): 400 nM | GI50 (SF-268): 5 nM | GI50 (OVCAR-5): 7.9 nM | GI50 (SF-539): 5 nM | GI50 (MOLT-4): 5 nM | GI50 (K562): 6.3 nM | GI50 (SW-620): 4 nM | GI50 (SNB-19): 10 nM | GI50 (OVCAR-8): 7.9 nM | GI50 (Malme-3M): 50 nM | GI50 (SK-MEL-2): 400 nM | GI50 (HOP-62): 19 nM | GI50 (PC-3): 6.3 nM | GI50 (T47D): 12.5 nM | GI50 (DU-145): 6.3 nM | GI50 [2]: 5 nM | GI50 (OVCAR-3): 4 nM | GI50 (CCRF-CEM): 5 nM | GI50 (A498): 7.9 nM | GI50 (SK-OV-3 [3]): 6.3 nM | GI50 (NCI-H23): 6.3 nM | GI50 (IGROV-1): 6.3 nM | GI50 (SF-295): 25 nM | GI50 (HL-60(TB)): 4 nM | GI50 (MDA-MB-435 [4]): 4 nM | GI50 (Hs-578T): 5 nM

COc1ccc2c(N(C)c3nc(C)nc4c3CCC4)cccc2c1
EC50 [5]: > 10000 nM | IC50 (U-251 [6]): 88.3 nM | IC50 [7]: > 20000 nM

COc1ccc(N(C)c2nc(C)nc3c2CCC3)c2ccccc12
Ratio IC50 [8]: 0.7 | IC50 (HeLa): 250 nM | Ratio IC50 [9]: 1.2 | IC50 (MDA-MB-435 [10]): 230 nM | EC50 [5]: 500 nM | IC50 [11]: 400 nM | inhibition (Bos taurus): 72% | IC50 (SK-OV-3 [12]): 330 nM | IC50 (U-251 [6]): 35.1 nM | IC50 [7]: 1400 nM

From ChEMBL document CHEMBL4680306, “The 3-D conformational shape of N-naphthyl-cyclopenta[d]pyrimidines affects their potency as microtubule targeting agents and their antitumor activity” (Bioorg Med Chem, 2021)
